According to ChEMBL document CHEMBL1157903, “Synthesis and structure-activity relationships of 2-aryl-4-oxazolylmethoxy benzylglycines and 2-aryl-4-thiazolylmethoxy benzylglycines as novel, potent PPARalpha selective activators- PPARalpha and PPARgamma selectivity modulation” (Bioorg Med Chem Lett, 2010):

Experiments:
[1] = target: T1, Peroxisome proliferator-activated receptor alpha (Homo sapiens, UniProt Q07869); experiment: Agonist activity against human Gal4-fussed PPARalpha in HEK293 cells by luciferase reporter gene assay; assay type: functional, cell-based
T1 sequence (Q07869 whole entry): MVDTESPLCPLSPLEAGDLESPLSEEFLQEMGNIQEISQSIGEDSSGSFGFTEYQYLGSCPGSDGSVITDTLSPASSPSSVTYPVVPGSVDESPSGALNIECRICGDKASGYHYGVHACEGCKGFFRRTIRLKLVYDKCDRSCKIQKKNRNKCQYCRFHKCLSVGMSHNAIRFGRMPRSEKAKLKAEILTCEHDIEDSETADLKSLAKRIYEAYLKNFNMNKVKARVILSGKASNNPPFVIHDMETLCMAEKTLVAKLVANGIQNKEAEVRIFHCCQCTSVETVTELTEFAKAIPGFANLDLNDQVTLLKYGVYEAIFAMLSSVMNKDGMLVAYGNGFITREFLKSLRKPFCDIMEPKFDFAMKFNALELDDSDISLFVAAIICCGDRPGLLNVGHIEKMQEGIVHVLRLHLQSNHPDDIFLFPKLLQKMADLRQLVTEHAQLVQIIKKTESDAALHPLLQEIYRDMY
Procedure, shortened: (§1)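 Transactivation assay in HEK293 cells with a luciferase reporter. After cell lysis, luciferin is added and luminescence is read. EC50 is the ligand concentration giving half-maximal fold induction. Maximal efficacy is expressed as % of standards, with fenofibrate at 100 µM = 100% for PPARα and rosiglitazone at 1 µM = 100% for PPARγ. Data are normalized to known agonists at 1 µM.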

[2] = target: T2, Peroxisome proliferator-activated receptor alpha (Homo sapiens) (UniProt Q07869); experiment: Agonist activity against human Gal4-fussed PPARalpha by luciferase reporter gene assay relative to finofibrate; assay type: functional
T2 sequence (whole entry): T1 sequence (Q07869 whole entry)
Procedure, shortened: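 Gal4-fused human PPARα transactivation in HEK293 cells with a luciferase reporter, read as luminescence after cell lysis and luciferin addition. EC50 is the ligand concentration (µM) giving half-maximal fold induction. Maximal efficacy is expressed as a percentage of fenofibrate at 100 µM (set as 100%). Intrinsic activity is the response at 1 µM as a percentage of the standard at 1 µM.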

[3] = target: T3, Peroxisome proliferator-activated receptor gamma (Homo sapiens, UniProt P37231); experiment: Agonist activity against human Gal4-fussed PPARgamma in HEK293 cells by luciferase reporter gene assay; assay type: functional, cell-based; procedure, shortened: as §1
T3 sequence (P37231 whole entry): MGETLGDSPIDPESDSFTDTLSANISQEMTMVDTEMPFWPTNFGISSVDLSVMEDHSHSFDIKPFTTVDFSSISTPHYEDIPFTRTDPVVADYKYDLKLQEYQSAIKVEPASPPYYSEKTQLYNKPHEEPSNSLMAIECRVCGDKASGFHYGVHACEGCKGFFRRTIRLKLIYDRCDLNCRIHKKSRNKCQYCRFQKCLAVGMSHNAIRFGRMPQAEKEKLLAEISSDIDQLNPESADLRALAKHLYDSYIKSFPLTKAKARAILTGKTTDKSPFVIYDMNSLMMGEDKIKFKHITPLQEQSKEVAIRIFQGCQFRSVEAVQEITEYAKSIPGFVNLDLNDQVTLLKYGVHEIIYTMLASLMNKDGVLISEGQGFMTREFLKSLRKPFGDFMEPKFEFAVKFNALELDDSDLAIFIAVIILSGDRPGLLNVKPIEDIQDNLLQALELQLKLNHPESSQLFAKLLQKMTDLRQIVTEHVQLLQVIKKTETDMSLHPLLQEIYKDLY

[4] = target: T4, Peroxisome proliferator-activated receptor gamma (Homo sapiens) (UniProt P37231); experiment: Agonist activity against human Gal4-fussed PPARgamma by luciferase reporter gene assay relative to rosiglitazone
T4 sequence (whole entry): T3 sequence (P37231 whole entry)

[5] = Agonist activity at hamster PPARalpha; assay type: functional, Cricetulus griseus
Hamster [6] = experiment: Antidyslipidemic activity in hamster assessed as decrease in HDL level at 10 mg/kg, po; assay type: functional, Cricetinae; set-up: scale not given: the % may be the effect or the level left
Procedure, shortened: (§2)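 Hamsters kept on high-fat diet for 2 weeks, then dosed 10 mg/kg by oral gavage once daily for 21 days (n = 8). Vehicle: 5% cremophor, 10% NMP, 5% EtOH, 80% water. HDL-c and TG measured at study end. Statistics by Dunnett test, p < 0.05.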

Hamster [7] = experiment: Antidyslipidemic activity in hamster assessed as decrease in triglyceride level at 10 mg/kg, po; assay type: functional, Cricetinae; set-up: scale not given: the % may be the effect or the level left; procedure, shortened: as §2
[8] = Drug level in hamster liver at 10 mg/kg, po; assay type: ADME, organism-based; set-up: dose 10 mg/kg, route oral; details: cricetinae, in vivo, read-out: Drug uptake
Procedure, shortened: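 High-fat-fed hamsters (2 weeks on diet), 10 mg/kg po once daily for 21 days (n = 8). Vehicle: 5% cremophor/10% NMP/5% EtOH/80% water. Liver drug level taken 1 h post-dose in the fed state.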

[9] = Drug level in hamster plasma at 10 mg/kg, po; assay type: ADME, organism-based; set-up: dose 10 mg/kg, route oral; details: cricetinae, in vivo, read-out: Drug uptake
Procedure, shortened: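 High-fat-fed hamsters (2 weeks on diet), 10 mg/kg po once daily for 21 days (n = 8). Vehicle: 5% cremophor/10% NMP/5% EtOH/80% water. Plasma drug level taken in the fasted state at 18 h post-dose.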

[10] = Volume of distribution at steady state Sprague-Dawley rat at 5 mg/kg, iv and 10 mg/kg, po; assay type: ADME, organism-based; details: in vivo, read-out: Vdss
Procedure, shortened: (§3)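 Male Sprague-Dawley rats (n = 2) given 5 mg/kg IV and 10 mg/kg PO. Vehicle: 10% NMP, 20% PEG-400, 70% potassium phosphate buffer.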

[11] = Clearance in Sprague-Dawley rat at 5 mg/kg, iv and 10 mg/kg, po; assay type: ADME, organism-based; details: in vivo; procedure, shortened: as §3
[12] = Half life in Sprague-Dawley rat at 5 mg/kg, iv and 10 mg/kg, po; assay type: ADME, organism-based; details: in vivo; procedure, shortened: as §3
[13] = Mean retention time in Sprague-Dawley rat at 5 mg/kg, iv and 10 mg/kg, po; assay type: ADME, organism-based; details: in vivo; procedure, shortened: as §3
[14] = Oral bioavailability in Sprague-Dawley rat at 10 mg/kg; assay type: ADME, organism-based; details: in vivo
Procedure, shortened: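 Male Sprague-Dawley rats (n = 2). Oral dose 10 mg/kg, with 5 mg/kg IV for comparison. Vehicle: 10% NMP, 20% PEG-400, 70% potassium phosphate buffer.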

Hamster [15] = experiment: Induction of PDK4 mRNA level in hamster liver at 10 mg/kg, po after 6 hrs relative to fenofibrate; assay type: functional, Cricetinae
Procedure, shortened: (§4)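 Single oral dose of 10 mpk in hamsters, with fenofibrate reference at 100 mpk. Liver PDK4 and HD mRNA measured at 6 h post-dose. Values expressed relative to fenofibrate, set as 100%.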

Hamster [16] = experiment: Induction of hydrase mRNA level in hamster liver at 10 mg/kg, po after 6 hrs relative to fenofibrate; assay type: functional, Cricetinae; procedure, shortened: as §4
Cricetulus griseus = organism: Cricetulus griseus; experiment: Agonist activity at hamster PPARalpha relative to fenofibrate; assay type: functional

| SMILES | EC50 [1] [nM] | Emax [2] [%] | EC50 [3] [µM] | Emax [4] [%] | also measured |
| --- | --- | --- | --- | --- | --- |
| Cc1ccc(F)c(OC(=O)N(CC(=O)O)[C@@H](C)c2cccc(OCc3coc(-c4ccc(Cl)cc4)n3)c2)c1 | 471 | 56 | 0.71 | 58 |  |
| COC(=O)N(CC(=O)O)Cc1cccc(OCc2coc(-c3ccc(Cl)cc3)n2)c1 | 64 | 78 | 9.19 | 46 | EC50 [5]: 979 nM; Activity (Hamster [6]): 44%; Activity (Hamster [7]): 84%; concentration [8]: 83.8 µM; concentration [9]: 72.9 µM; Vd [10]: 0.2 L/kg; clearance [11]: 0.7 mL/min/kg; half-life [12]: 276 min; MRT [13]: 10.7 h; bioavailability [14]: 75%; Activity (Hamster [15]): 505%; Activity (Hamster [16]): 192%; Emax (Cricetulus griseus): 84% |
| Cc1cccc(OC(=O)N(CC(=O)O)[C@@H](C)c2cccc(OCc3coc(-c4ccc(Cl)cc4)n3)c2)c1 | 22 | 62 | 0.571 | 83 |  |
| COC(=O)N(CC(=O)O)[C@@H](C)c1cccc(OCc2coc(-c3ccc(C)cc3)n2)c1 | 87 | 87 | 20.7 | 130 |  |
| COC(=O)N(CC(=O)O)Cc1cccc(OCc2coc(-c3ccc(F)c(Cl)c3)n2)c1 | 395 | 97 | 6.39 | 54 |  |
| COC(=O)N(CC(=O)O)Cc1cccc(OCc2coc(-c3ccccc3)n2)c1 | 1230 | 105 | > 25 |  |  |
| COC(=O)N(CC(=O)O)[C@@H](C)c1cccc(OCc2coc(-c3ccc(Cl)cc3)n2)c1 | 73 | 65 | > 8.3 | 189 |  |
| COC(=O)N(CC(=O)O)Cc1cccc(OCc2coc(-c3ccc(C)cc3)n2)c1 | 29.9 | 85 | 15.6 | 94 |  |
| COC(=O)N(CC(=O)O)Cc1cccc(OCc2csc(-c3ccc(C)cc3)n2)c1 | 41.8 | 71 | 9.29 | 84 |  |
| C[C@@H](c1cccc(OCc2coc(-c3ccc(Cl)cc3)n2)c1)N(CC(=O)O)C(=O)Oc1ccccc1 | 145 | 53 | 1.69 | 43 |  |
| COc1ccc(OC(=O)N(CC(=O)O)[C@@H](C)c2cccc(OCc3coc(-c4ccc(Cl)cc4)n3)c2)cc1 | 66 | 69 | 0.97 | 62 |  |
| COC(=O)N(CC(=O)O)Cc1cccc(OCc2csc(-c3cccc(Cl)c3)n2)c1 | 1450 | 117 | 4.02 | 54 |  |
| COC(=O)N(CC(=O)O)Cc1cccc(OCc2coc(-c3cccc(C)c3)n2)c1 | 451 | 92 | > 25 |  |  |
| COC(=O)N(CC(=O)O)Cc1cccc(OCc2coc(-c3ccc(F)cc3F)n2)c1 | 1090 | 78 | > 25 |  |  |
| COC(=O)N(CC(=O)O)Cc1cccc(OCc2coc(-c3ccc(F)cc3)n2)c1 | 235 | 88 | > 25 |  |  |
| COC(=O)N(CC(=O)O)Cc1cccc(OCc2nc(-c3ccc(Cl)cc3)oc2C)c1 |  | 79 |  | 82 | Activity (Hamster [6]): 20%; Activity (Hamster [7]): 77%; Vd [10]: 0.7 L/kg; clearance [11]: 4.3 mL/min/kg; half-life [12]: 192 min; MRT [13]: 2.8 h; Activity (Hamster [15]): 230%; Activity (Hamster [16]): 277%; Emax (Cricetulus griseus): 83% |
| COc1cc(OC(=O)N(CC(=O)O)[C@@H](C)c2cccc(OCc3coc(-c4ccc(Cl)cc4)n3)c2)ccc1F | 51 | 64 | 1.44 | 74 |  |
| COC(=O)N(CC(=O)O)Cc1cccc(OCc2csc(-c3ccccc3Cl)n2)c1 | > 2500 |  | 5.04 | 55 |  |
| COC(=O)N(CC(=O)O)Cc1cccc(OCc2csc(-c3ccc(C(F)(F)F)cc3)n2)c1 | 46.6 | 73 | 3.44 | 73 | EC50 [5]: 811 nM; Activity (Hamster [6]): 52%; Activity (Hamster [7]): 72%; concentration [8]: 86.8 µM; Vd [10]: 0.3 L/kg; clearance [11]: 0.5 mL/min/kg; half-life [12]: 474 min; MRT [13]: 6 h; bioavailability [14]: 75%; Activity (Hamster [15]): 308%; Activity (Hamster [16]): 126%; Emax (Cricetulus griseus): 65% |
| COc1cccc(OC(=O)N(CC(=O)O)[C@@H](C)c2cccc(OCc3coc(-c4ccc(Cl)cc4)n3)c2)c1 | 13 | 69 | 0.772 | 95 | EC50 [5]: 66 nM; Activity (Hamster [6]): 39%; Activity (Hamster [7]): 49%; Emax (Cricetulus griseus): 71% |
| COC(=O)N(CC(=O)O)Cc1cccc(OCc2csc(-c3ccc(Cl)cc3)n2)c1 | 90 | 90 | 4.69 | 35 |  |
| COC(=O)N(CC(=O)O)Cc1cccc(OCc2csc(-c3ccccc3)n2)c1 | 304 | 70 | > 25 |  |  |
| COC(=O)N(CC(=O)O)Cc1cccc(OCc2coc(-c3ccc(C(F)(F)F)cc3)n2)c1 | 68 | 74 | 4.81 | 34 |  |
